Legend:
U2 snRNP = conditions: bypassed by an ATP-dependent rearrangement; cited from earlier work
SF3B [1] = target: T1, SF3B (Homo sapiens, UniProt O75533+Q7RTV0); type: biochemical; conditions: for splicing efficiency, first incubation at 30°C compared to 4°C before excess iHB: 1 μM inhibitor, then 100 μM iHB
U2 snRNA = test: RNase H cleavage analysis of U2 snRNA accessibility in nuclear extract; type: biochemical, human; conditions: 1 μM, 10 minutes at 30°C
Procedure, shortened: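 HeLa nuclear extract (40%), ATP-depleted 10 min at 30°C, in 60 mM potassium glutamate, 2 mM Mg acetate, 0.1 mg/mL tRNA, ±2 mM ATP, with test compound or DMSO, 10 min, 30°C. Oligos against U2 nt 24–38 or 32–46 (5 μM) were added for 15 min for endogenous RNase H cleavage, then DNase-removed. Read-out: primer extension (³²P primer, U2 97–117; MMLV RT, 53°C, 30 min), denaturing gel, phosphorimaging.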

SF3B [2] = target: T1, SF3B; conditions: cited from earlier work; for splicing products with inhibitor alone: 1 μM inhibitor alone in in vitro splicing reaction

Structure (SMILES)	effect on U2 snRNPs ability to engage an oligo containing the branch sequence (U2 snRNP)	splicing efficiency, inhibitor incubated before excess iHB competitor (SF3B [1]; 1 μM inhibitor 10 min, then 100 μM iHB 10 min)	splicing products, inhibitor followed by DMSO (SF3B [1]; 1 μM inhibitor 10 min, then DMSO 10 min, 4°C)	splicing efficiency, first incubation at 30°C compared to 4°C before excess iHB (SF3B [1])	off-rate (SF3B [1]; inferred from order of addition, not direct binding)	effect on ATP-dependent changes in U2 snRNA cleavage (U2 snRNA)	splicing products with inhibitor alone (SF3B [2])	IC50 (SF3B [2]; read-out: IC50 value for in vitro splicing, HeLa nuclear extract) [µM]
CC[C@H](O)[C@@H](C)[C@H]1O[C@@H]1C[C@@](C)(O)/C=C/C=C(\C)[C@H]1OC(=O)C[C@H](O)CC[C@@](C)(O)[C@@H](OC(=O)N2CCN(C3CCCCCC3)CC2)/C=C/[C@@H]1C [E7107]	inhibits	–	–	–	–	–	–	–
CO[C@]1(C)C[C@@]2(CO2)[C@H](O)[C@@H](/C=C/C(C)=C/C[C@@H]2O[C@H](C)[C@H](NC(=O)/C=C\[C@H](C)OC(C)=O)C[C@@H]2C)O1 [SSA, spliceostatin A]	–	greatly reduced	no splicing products	lower	very slow	does not interfere	not detected	–
CO[C@H]([C@@H](C)[C@H]1O[C@]1(C)C[C@H](C)/C=C/C=C(\C)[C@H]1O[C@@H](CC(=O)O)CC[C@@H]1C)[C@@H](C)O [compound 1, herboxidiene]	–	–	–	lower	–	–	not detected	0.3
